Data set [1] can be described thus: Diuretic activity at 40 mg/kg (screening dose-84 umol/kg) in male […] in a one stage experiment; T/C = urine vol of treated rats / urine vol of control rats. In kind it is functional. An outline of the steps:
(§1)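 40 mg/kg given by gavage in 25 mL/kg 0.9% saline with 0.5% (carboxymethyl)cellulose. Four rats per agent, two per metabolism cage; 20 controls; 5 h urine. T/C = treated/control urine volume. Stage-1 T/C of 1.66 or more leads to stage 2; product T/C1·T/C2 of 3.34 or more counts as active.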

Data set [2] can be described thus: Diuretic activity at 40 mg/kg (screening dose-90.1 umol/kg) in […] in a one stage experiment; T/C = urine vol of treated rats / urine vol of control rats. In kind it is functional. The gist of the method:
as §1

Data set [3] in a line: Diuretic activity at 40 mg/kg (screening dose-84.7 umol/kg) in […] in a one stage experiment; T/C = urine vol of treated rats / urine vol of control rats. The data set is classed as functional. An outline of the steps: as §1
The test system of data set [4] is Rattus norvegicus. The data set can be described thus: Mean excretion of sodium in conscious rats at a dose of 30 mg/kg given orally. The data set is classed as ADME, organism-based. More on the design: dose 30 mg/kg, route oral. As to conditions: in vivo, po. An outline of the steps: (§2)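 Male Sprague-Dawley rats, about 160 g, fasted 24 h and water withheld 1 1/2 h beforehand; food and water withheld during the test. Dosing by gavage with 25 mL/kg 0.9% saline containing 0.5% (carboxymethyl)cellulose, agent dissolved or suspended. Three cages of two rats each per dose, held in metabolism cages. Urine collected over 5 h. Volume given in mL, Na+ in mequiv. Significance versus control at P < 0.05.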

Data set [5] relates to Rattus norvegicus. The data set can be described thus: Mean excretion of sodium in conscious rats at a dose of 3.0 mg/kg given orally. The data set is classed as ADME, organism-based. More on the design: dose 3 mg/kg, route oral. As to conditions: in vivo, po. The gist of the method: as §2
Data set [6] is filed under the species Rattus norvegicus. The data set can be described thus: […]. In kind it is ADME, organism-based, Urine. More on the design: dose 10 mg/kg, route oral. The settings on record: in vivo, po, 10 mg/kg. An outline of the steps: as §2
Data set [7] deals with Rattus norvegicus. Briefly: Mean excretion of chloride in conscious rats at a dose of 1.0 mg/kg given orally. The data set is classed as ADME, organism-based. More on the design: dose 1 mg/kg, route oral. The settings on record: in vivo, po. An outline of the steps:
(§3)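 Secondary dose-response in male Sprague-Dawley rats (~160 g), fasted and hydrated as in the primary screen. Oral gavage at 0.3-100 mg/kg in 25 mL/kg saline/0.5% CMC, three cages of two rats per dose. Urine collected 5 h; Na, K, Cl, HCO3 measured. Values are mean excretion (mequiv), compared with controls at P < 0.05.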

Data set [8] concerns Rattus norvegicus. The data set can be described thus: Mean excretion of sodium in conscious rats at a dose of 0.3 mg/kg given orally. In kind it is ADME, organism-based. More on the design: dose 0.3 mg/kg, route oral. As to conditions: in vivo, po. The gist of the method: as §2
In data set [9] the test system is Rattus norvegicus. The data set can be described thus: Mean excretion of sodium in conscious rats at a dose of 10 mg/kg given orally. In kind it is ADME, organism-based. The settings on record: in vivo, po. More on the design: dose 10 mg/kg, route oral. The gist of the method:
as §2

Data set [10] concerns Rattus norvegicus. Briefly: Mean excretion of potassium in conscious rats at a dose of 100 mg/kg given orally. In kind it is ADME, organism-based. More on the design: dose 100 mg/kg, route oral. As to conditions: in vivo, po. An outline of the steps:
as §3

For data set [11], the species on record is Rattus norvegicus. Briefly: […]. The data set is classed as ADME, organism-based, Urine. More on the design: dose 1 mg/kg, route oral. The settings on record: in vivo, po, 1 mg/kg. An outline of the steps: (§4)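 Dose-response test in male Sprague-Dawley rats of about 160 g, fasted 24 h, with water withheld 1½ h before and during the test. Each rat got a single gavage of 25 mL/kg 0.9% saline with 0.5% carboxymethylcellulose carrying the agent (0.3–100 mg/kg range). Rats were housed two per metabolism cage, and urine was collected for 5 h. Mean urine volume (mL) was compared with controls (P < 0.05).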

The species named for data set [12] is Rattus norvegicus. Briefly: […]. In kind it is ADME, organism-based, Urine. More on the design: dose 3 mg/kg, route oral. The settings on record: in vivo, po, 3 mg/kg. An outline of the steps: as §2
Data set [13] relates to Rattus norvegicus. Briefly: Mean excretion of chloride in conscious rats at a dose of 100 mg/kg given orally. In kind it is ADME, organism-based. As to conditions: in vivo, po. More on the design: dose 100 mg/kg, route oral. The gist of the method:
as §3

For data set [14], the system named is Rattus norvegicus. Briefly: Mean excretion of potassium in conscious rats at a dose of 30 mg/kg given orally. More on the design: dose 30 mg/kg, route oral. The data set is classed as ADME, organism-based. The settings on record: in vivo, po. The gist of the method:
as §3

Data set [15] has as its system Rattus norvegicus. Briefly: Mean excretion of sodium in conscious rats at a dose of 100 mg/kg given orally. The data set is classed as ADME, organism-based. More on the design: dose 100 mg/kg, route oral. The settings on record: in vivo, po. An outline of the steps: as §2
The test system of data set [16] is Rattus norvegicus. The data set can be described thus: Mean excretion of chloride in conscious rats at a dose of 30 mg/kg given orally. In kind it is ADME, organism-based. More on the design: dose 30 mg/kg, route oral. As to conditions: in vivo, po. An outline of the steps: as §3
For data set [17], the species on record is Rattus norvegicus. Briefly: […]. More on the design: dose 0.3 mg/kg, route oral. In kind it is ADME, organism-based, Urine. As to conditions: in vivo, po, 0.3 mg/kg. The gist of the method: as §4
The subject of data set [18] is Rattus norvegicus. The data set can be described thus: Mean excretion of potassium in conscious rats at a dose of 0.3 mg/kg given orally. In kind it is ADME, organism-based. More on the design: dose 0.3 mg/kg, route oral. The settings on record: in vivo, po. The gist of the method: as §3
The subject of data set [19] is Rattus norvegicus. The data set can be described thus: Mean excretion of chloride in conscious rats at a dose of 10 mg/kg given orally. In kind it is ADME, organism-based. More on the design: dose 10 mg/kg, route oral. As to conditions: in vivo, po. The gist of the method:
as §3

Data set [20] is filed under the species Rattus norvegicus. Briefly: […]. The data set is classed as ADME, organism-based, Urine. More on the design: dose 100 mg/kg, route oral. The settings on record: in vivo, po, 100 mg/kg. An outline of the steps:
as §2

Data set [21] concerns Rattus norvegicus. The data set can be described thus: Mean excretion of potassium in conscious rats at a dose of 10 mg/kg given orally. In kind it is ADME, organism-based. The settings on record: in vivo, po. More on the design: dose 10 mg/kg, route oral. An outline of the steps:
as §3

The subject of data set [22] is Rattus norvegicus. The data set can be described thus: Mean excretion of chloride in conscious rats at a dose of 3.0 mg/kg given orally. The data set is classed as ADME, organism-based. More on the design: dose 3 mg/kg, route oral. As to conditions: in vivo, po. An outline of the steps:
as §3

The subject of data set [23] is Rattus norvegicus. Briefly: (§5) Mean excretion of Cl- in conscious rats at a dose of 0.3 mg/kg given orally. The data set is classed as ADME, organism-based, Urine. More on the design: dose 0.3 mg/kg, route oral. As to conditions: in vivo, po. The gist of the method: as §4
Data set [24] deals with Rattus norvegicus. The data set can be described thus: Mean excretion of […] in conscious rats at a dose of 1.0 mg/kg given orally. The data set is classed as ADME, organism-based. More on the design: dose 1 mg/kg, route oral. The settings on record: in vivo, po. An outline of the steps: as §2
Data set [25] has as its system Rattus norvegicus. The data set can be described thus: Mean excretion of potassium in conscious rats at a dose of 3.0 mg/kg given orally. The data set is classed as ADME, organism-based. More on the design: dose 3 mg/kg, route oral. As to conditions: in vivo, po. An outline of the steps:
as §3

For data set [26], the species on record is Rattus norvegicus. The data set can be described thus: […]. In kind it is ADME, organism-based, Urine. More on the design: dose 30 mg/kg, route oral. The settings on record: in vivo, po, 30 mg/kg. An outline of the steps: as §2
For data set [27], the system named is Rattus norvegicus. Briefly: Mean excretion of potassium in conscious rats at a dose of 1.0 mg/kg given orally. As to conditions: in vivo, po. More on the design: dose 1 mg/kg, route oral. The data set is classed as ADME, organism-based. An outline of the steps: as §3
The nature of data set [28]: Mean excretion of Cl- in conscious rats at a dose of 1.0 mg/kg given orally. In kind it is functional, Urine. As to conditions: route oral. An outline of the steps:
as §4

A short description of data set [29]: as §5. The data set is classed as functional, Urine. As to conditions: route oral. The gist of the method:
as §4

The record followed here is ChEMBL document CHEMBL1124476, “1-(2-aminoethyl)-6-aryl-4H- [1,2,4]triazolo[4,3-a][1,4]benzodiazepines with diuretic and natriuretic activity” (J Med Chem, 1989).

In the case of `CN(C)CC(c1ccccc1)c1nnc2n1-c1ccc(Cl)cc1C(c1ccc(Cl)cc1)=NC2` (centres undefined), in data set [1], the “T/C 1” value was 1.49.
With `Clc1ccc2c(c1)C(c1ccccc1)=NCc1nnc(C(CN3CCCC3)c3ccccc3)n1-2` (centres undefined), the “T/C 1” value in data set [2] stood at 1.33.
Turning to `COc1cccc(C2=NCc3nnc(C(CN(C)C)c4ccccc4)n3-c3ccc(Cl)cc32)c1` (centres undefined), the “T/C 1” value in data set [3] is reported as 1.34.
Regarding `Nc1nc(N)c2nc(-c3ccccc3)c(N)nc2n1`, the “Mean excretion of Na+” value was 1.41 m equiv in data set [4]; 0.83 m equiv in data set [5]; 0.4 m equiv in [8]; 1 m equiv in [9]; 0.88 m equiv in data set [15]; 0.6 m equiv in [24]. Further, the Mean urine volume was 6.45 mL in data set [6]; 3.5 mL in [11]; 4.32 mL in [12]; 2.22 mL in data set [17]; 7.01 mL in data set [20]; 9.28 mL in [26]. Moreover, the “Mean excretion of Cl-” value in data set [7] was 0.68 m equiv; in data set [13], 0.7 m equiv; in data set [16], 1.15 m equiv; in [19], 0.81 m equiv; in [22], 0.74 m equiv; in data set [23], 0.47 m equiv. Besides, the “Mean excretion of K+” value in data set [10] worked out at 0.06 m equiv; in data set [14], 0.04 m equiv; in data set [18], 0.12 m equiv; in data set [21], 0.08 m equiv; in data set [25], 0.1 m equiv; in data set [27], 0.1 m equiv.
`NS(=O)(=O)c1cc(C(=O)O)c(NCc2ccco2)cc1Cl` [FUROSEMIDE]: the “Mean excretion of Na+” value came out at 2.37 m equiv in [4]; 0.86 m equiv in data set [5]; 0.82 m equiv in data set [8]; 1.13 m equiv in data set [9]; 3.52 m equiv in data set [15]; 0.83 m equiv in [24]. For the same compound, the Mean urine volume in data set [6] worked out at 8.48 mL; in [12] it was 5.23 mL; in [28], 4.7 mL; in data set [29] it was 4.45 mL; in [20], 27.8 mL; in data set [26], 18.3 mL. The “Mean excretion of K+” value in [10] was determined as 0.67 m equiv; in [14], 0.46 m equiv; in data set [18], 0.22 m equiv; in [21], 0.34 m equiv; in data set [25], 0.27 m equiv; in data set [27] it was 0.21 m equiv.
`NS(=O)(=O)c1cc2c(cc1Cl)NCNS2(=O)=O` [HYDROCHLOROTHIAZIDE]: the “Mean excretion of Na+” value stood at 1.86 m equiv in data set [4]; 1.66 m equiv in data set [5]; 1.32 m equiv in data set [8]; 1.86 m equiv in data set [9]; 1.9 m equiv in [15]; 1.59 m equiv in [24]. Further, the Mean urine volume was 9.24 mL in [6]; 8.48 mL in data set [12]; 8.87 mL in data set [28]; 7.18 mL in data set [29]; 10.61 mL in data set [20]; 10.03 mL in data set [26]. Further, the “Mean excretion of Cl-” value in data set [7] stood at 1.77 m equiv; in data set [13] it was 2.09 m equiv; in [16] it was 2.03 m equiv; in data set [19], 1.91 m equiv; in data set [22], 1.78 m equiv; in data set [23], 1.42 m equiv. Further, the “Mean excretion of K+” value in data set [10] worked out at 0.36 m equiv; in data set [14], 0.3 m equiv; in [18], 0.26 m equiv; in data set [21], 0.31 m equiv; in data set [25], 0.34 m equiv; in data set [27] it was 0.32 m equiv.
